Measurements of several laboratories.
Protocols differ between the studies behind these lines.
Cell line: Vero
Observed: cell growth or viability

SMILES | assay | conditions | IC50
CO[C@H]1[C@H](O[C@H]([C@H]2O[C@@H](n3ccc(=O)[nH]c3=O)[C@H](O)[C@@H]2O)[C@H](NCCCNC(=O)[C@@H](NC(=O)[C@@H](NC(=O)N[C@H](C(=O)O)C(C)C)[C@@H]2CCN=C(N)N2)[C@@H](OC(=O)CCCCCCCCCCCCN(O)C(=N)N)C(C)C)C(=O)O)O[C@H](CN)[C@H]1O | WST-1 | – | > 35 µM
O=C1C[C@@H](c2ccccc2)Oc2c(Cc3ccccc3O)c(O)c(Cc3ccccc3O)c(O)c21 | MTT | 72 h | 48.7 µM
O=C1[C@H](CC[C@H](O)c2ccc(F)cc2)[C@@H](c2ccc(O)cc2)N1c1ccc(F)cc1 | MTT | 72 h | 36.5 µg/mL
NC1=NN(C(=O)C=Cc2ccccc2)C(=O)C1N=Nc1ccccc1C(=O)O (stereo not shown) | MTT | 72 h | 59.7 µM
C[C@@H]1C[C@H]2[C@@H]3CCC4=CC(=O)C=C[C@]4(C)[C@@]3(F)[C@@H](O)C[C@]2(C)[C@@]1(O)C(=O)CO | MTT | 48 h | 80.1 µM
COc1cccc2c1C(=O)c1c(O)c3c(c(O)c1C2=O)C[C@@](O)(C(=O)CO)C[C@@H]3O[C@H]1C[C@H](N)[C@H](O)[C@H](C)O1 | MTT | 72 h | 2.1 µM
C/C(=N/NC(=O)c1cn(-c2ccccc2)nc1-c1ccc(Cl)cc1)c1c(O)cc(C)oc1=O | MTT | 48 h | 102 µM
CO[C@H]1[C@H](O[C@H]([C@H]2O[C@@H](n3ccc(=O)[nH]c3=O)[C@H](O)[C@@H]2O)[C@H](NCCCNC(=O)[C@@H](NC(=O)[C@@H](NC(=O)N[C@H](C(=O)O)C(C)C)[C@@H]2CCN=C(N)N2)[C@@H](O)C(C)C)C(=O)O)O[C@H](CN)[C@H]1O | WST-1 | – | > 35 µM
C/C(=N/NC(=O)c1cn(-c2ccccc2)nc1-c1ccccc1)c1c(O)cc(C)oc1=O | MTT | 48 h | 664 µM
NC1=NC(=NS(=O)(=O)c2ccc(N)cc2)NC(=O)C1N=Nc1ccccc1C(=O)O (stereo not shown) | MTT | 72 h | 57.4 µM
